# High-throughput results: PubChem BioAssay, SRMLSC
# Only a selection was taken, and hits are over-represented in it overall.
# bCat KO growth: beta-catenin-lacking colon tumor cell growth suppression; AID 818; HCT116 beta-catenin knockout viability, CellTiter-Glo, 60 h; hits give low values; viability, % at 10 µM; 140,000 compounds, 1.5% hits;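 active = viability at or under a set limit, the compound median less 4 SD, cut at about 6% in these data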;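 also: 0% = Hyamine 1622 control at 20 µM and 100% = untreated cell control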
# H69AR growth 86K: growth inhibitors of human H69AR lung tumor cells; H69AR lung tumor viability, ATP luminescence, 72 h; hits give low values; viability, % at 10 µM; 85,000 compounds, 6% hits;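 active = viability at or below 40%; inactive = viability above 40%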;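 also: multidrug resistant small cell line overexpressing MRP-1 efflux transporter; 100% = mean luminescence of untreated control wells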
# HUVEC inhibit: human endothelial cell proliferation inhibition | 86,000 compounds, 1.1% hits | viability, % at 10 µM (by protocol) | AID 648 | HUVEC proliferation, CellTiter-Glo luminescence, 72 h; hits give low values;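 active = viability at or below 30%; inactive = viability above 30%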;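 also: 100% = median luminescence of DMSO-only cell control wells on each plate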
# PTEN del growth: growth suppressors of cells with PTEN tumor suppressor deletion | HCT116 PTEN-null viability, CellTiter-Glo, 60 h; hits give low values | viability, % at 10 µM | 140,000 compounds, 1.2% hits;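 active = viability at or below a set limit, 4 SD under the median of all tested compounds, cut at about 3.7% in these data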;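 also: PTEN knockout HCT116 line with beta catenin targeted HCT116 as companion control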
# Fibroblast inh: blocks proliferation of human lung fibroblasts; LL 47 human lung fibroblast viability, ATP luminescence; hits give low values; viability, % at 10 µM; 85,000 compounds, 1.1% hits; AID 719;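 active = viability at or below 50% in the single dose screen; inactive = viability above 50%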;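 also: compound exposure lasted 72 h before the ATP readout; 100% = median luminescence of untreated cell-only wells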
#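 Benchmarks: Cell-only wells, no compound | Test system: LL 47 human lung fibroblasts, passage 12 or lower | Input: 1,150 cells/well | Measured by: CellTiter-Glo luminescence measuring cellular ATP | Medium: IMEM, 15% FBS supplement | Schedule: Overnight attachment after seeding, then 72 h compound exposure at 37 °C | Doses: Compound addition at 0.1% DMSO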
# Active calls of the source: *; . = no result given.
SMILES,bCat KO growth,H69AR growth 86K,HUVEC inhibit,PTEN del growth,Fibroblast inh
O=[N+]([O-])c1ccc(/C=N/NC(=S)Nc2ccccc2)o1,61,.,.,48,.
NC(=O)C1CCN(C(=O)/C=C/c2ccco2)CC1,85,.,.,95,.
COc1ccccc1NC(c1cccnc1)c1ccc2cccnc2c1O (centres undefined),49,.,.,49,.
Cc1sc2c(=O)n3c(nc2c1C(=O)NC1CCCCC1)CCCCC3,70,39*,89,72,95
O=C(c1cc2c(s1)CCCC2)N1CCN(Cc2ccc3c(c2)OCO3)CC1,73,89,82,79,98
CCOC(=O)C1(Nc2nccs2)Sc2ccccc2NC1=O (centres undefined),19,16*,68,21,82
CCOC(=O)c1c(N2C(=O)C=CC2=O)sc(C)c1C,87,.,.,81,.
O=S(=O)(Nc1cc(Sc2cccc3cccnc23)c(O)c2ccccc12)c1ccc(F)cc1,1.3*,.,.,1.4*,.
COc1ccc(C(=O)c2c(C(F)(F)F)oc3c2C(=O)c2ccccc2C3=O)cc1OC,1.3*,1.6*,4.7*,1.9*,2.4*
COc1cc2[nH]c(=O)n(CCC(=O)N3CCN(c4cccc(C)c4C)CC3)c(=O)c2cc1OC,96,2.4*,44,99,89
NC(=O)c1ccccc1NC(=O)NC1CCCCC1,93,91,98,94,111
Cc1nn(-c2ccc(F)cc2)c(C)c1NS(=O)(=O)c1ccc2ccccc2c1,62,36*,77,52,96
CCCCc1ccc(/C=C2\C(=O)ON=C2c2ccccc2)s1,99,.,.,89,.
CCOCCCNC(=S)N1C2CCC1CC(NC(=O)NC1CCCCC1)C2 (centres undefined),106,.,.,95,.
Cn1cc(C(=O)c2ccc(Cl)cc2Cl)cc1C(=O)N/N=C(\N)COc1ccc(Cl)cc1Cl,14,18*,62,18,68
CCCOc1ccc2oc(=O)c3c(c2c1)CCCN3C(=O)CN1CCc2ccccc2C1,42,40*,44,47,94
COc1ccccc1-c1nnc(SCC(=O)Nc2nc(-c3ccccc3)cs2)n1C,62,86,82,78,100
Cc1ccc(SCC(=O)N2CCOCC2)cc1,91,.,.,99,.
COc1ccc(Nc2nc(-c3sc(N)nc3C)cs2)cc1,96,29*,69,93,85
O=C(NCC1CCCO1)NC1(C(F)(F)F)Oc2ccccc2O1 (centres undefined),70,21*,71,68,78
COc1ccc(OCCSCc2nnc(NC(=O)Nc3ccc(Cl)cc3)s2)cc1,42,.,.,35,.
CCCn1c(=O)c2ccccc2n2c(Sc3nnnn3-c3ccccc3)nnc12,53,33*,94,48,97
O=c1[nH]c2cc3c(cc2cc1C(c1nnnn1C1CCCCC1)N1CCSCC1)OCCO3 (centres undefined),83,2.0*,86,85,28*
CCOC(=O)c1ccc(NC(=S)N(CCCN2CCCC(C)C2)Cc2ccco2)cc1 (centres undefined),76,.,.,76,.
COc1ccc(OC)c(Nc2cc(C)nc3nc(C)nn23)c1,59,22*,75,56,82
SMILES,bCat KO growth,H69AR growth 86K,HUVEC inhibit,PTEN del growth,Fibroblast inh
CCOc1ccc2[nH]c(=O)c(CN(CCc3ccccc3)C(=O)N3CCCC3)cc2c1,70,.,.,66,.
COc1ccc(/C=C2/SC(=O)N(NS(=O)(=O)c3ccccc3)C2=S)cc1OC,102,88,81,90,99
Cc1oc(-c2ccc(Cl)cc2)nc1CN1CCCC(C(=O)NCc2ccccn2)C1 (centres undefined),68,71,102,72,111
O=C(Nc1nnc(-c2ccccc2SCc2ccccc2F)s1)Nc1ccccc1F,1.3*,16*,66,1.4*,26*
O=C(CSc1cccc[n+]1[O-])c1cc2ccccc2o1,4.7*,54,109,2.7*,93
Cc1nc(C(F)(F)F)nc(Nc2ccc(N=Nc3ccccc3)cc2)c1C#N,89,.,.,89,.
CCOC(=O)C1=C(CC)Nc2ccccc2N=C1NC(=O)Cn1cnc2ccccc2c1=O,79,97,100,74,103
Nc1c(C(=O)Nc2ccc3c(c2)OCCO3)nnn1CCc1ccccc1,40,37*,63,30,41*
O=C(N1CCOCC1)N1CCCN(C(=O)N2CCOCC2)CC1,104,36*,92,103,100
COC(=O)c1ccccc1NC(=O)CSc1nnc(-c2cccnc2)n1C,100,93,101,94,105
CCOc1ccccc1NC(=S)N(Cc1cc2ccc(C)cc2[nH]c1=O)CC1CCCN1CC (centres undefined),2.5*,.,.,1.2*,.
O=C(CCn1c(=O)c2sccc2n(CC(=O)OCc2ccccc2)c1=O)NCc1ccccc1,16,74,82,30,98
O=C(/C(=C/c1ccc(Cl)cc1)c1nc2ccccc2[nH]1)c1cccs1,1.9*,.,.,1.9*,.
N/C(=N\S(=O)(=O)c1cccs1)c1ccccc1,91,96,88,101,94
CC(C)C1Cc2c(sc3[nH]c(=S)n(Cc4ccccc4)c(=O)c23)CO1 (centres undefined),43,25*,7.0*,60,69
O=[n+]1c2c(n([O-])c3ccccc31)CCCC2,96,82,84,99,96
Cc1ccc(NC(=O)Cn2cnc3sc(C(=O)NCCN(C)C)c(C)c3c2=O)cc1Cl,37,72,8.3*,57,58
O=C(Nc1cccc(S(=O)(=O)N2CCCCC2)c1)Nc1ccc(Cl)cc1Cl,1.5*,.,.,1.4*,.
Cc1ccc(NC2=Nc3ccccc3N3C2=Nc2c(c(C)nn2-c2ccccc2)C3c2ccc(O)c(O)c2)cc1 (centres undefined),1.2*,16*,15*,1.1*,37*
COc1ccccc1S(=O)(=O)Cc1ccc(C(=O)N2CCN(c3ccccc3)CC2)o1,66,80,106,64,95
Cc1ccc(NCC(=O)N/N=C\c2ccc([N+](=O)[O-])o2)cc1,5.8*,.,.,9,.
CCCCN1C(=O)C(O)(CC(=O)c2ccco2)c2cc(Br)ccc21 (centres undefined),14,21*,65,15,68
COc1ccccc1NS(=O)(=O)c1cc(NC(=O)Nc2ccc(Cl)cc2Cl)ccc1N1CCCCC1,47,.,.,47,.
CN1CCN(Cc2cc(=O)oc3cc4c(cc23)CCC4)CC1,79,85,93,92,100
CN(C)c1ccccc1C(=O)c1ccccc1N(C)C,19,14*,59,19,59
COc1cc([N+](=O)[O-])ccc1NC(=O)CCCOc1cccc(C)c1C,97,.,.,90,.
Cc1nc(N2CCN(c3ccccc3)CC2)[nH]c(=O)c1Cc1cccc2ccccc12,38,22*,52,37,57
Cc1cccc(C)c1OCC(=O)N=Nc1c(O)[nH]c2ccc(Br)cc12,97,1.9*,17*,104,98
CC(=O)OCCNc1cc(Sc2nc3ccccc3[nH]2)c2nonc2c1[N+](=O)[O-],1.6*,.,.,1.5*,.
C=CCn1c(SCC(=O)c2ccc(O)c(O)c2)nnc1-c1ccccc1OC,47,20*,76,66,68
